Experimental data: ChEMBL document CHEMBL1124099, “[1,2,4]Triazolo[4,3-a]quinoxalin-4-amines: a new class of A1 receptor selective adenosine antagonists” (J Med Chem, 1988)
pKi: −log10 of the molar value.

How the values were obtained:
Adenosine receptor A1 = target: T1, Adenosine receptor A1 (Rattus norvegicus, UniProt P25099); experiment: Binding affinity towards adenosine A1 receptor using [3H]N-cyclohexyladenosine in rat whole brain membranes.; type: cell membranes
T1 sequence (P25099 whole entry): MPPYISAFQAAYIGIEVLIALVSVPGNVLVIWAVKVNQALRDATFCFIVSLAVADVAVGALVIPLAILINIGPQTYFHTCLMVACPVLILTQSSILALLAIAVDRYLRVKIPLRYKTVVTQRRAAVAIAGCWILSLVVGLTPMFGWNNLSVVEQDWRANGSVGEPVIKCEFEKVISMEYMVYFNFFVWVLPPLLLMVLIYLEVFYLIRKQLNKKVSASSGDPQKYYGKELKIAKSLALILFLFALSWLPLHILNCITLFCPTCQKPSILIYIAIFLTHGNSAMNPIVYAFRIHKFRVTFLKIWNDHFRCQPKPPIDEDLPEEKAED
How it was run: (§1)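 Radioligand displacement on rat membranes: A1 used [3H]N6-cyclohexyladenosine ([3H]CHA) with whole-brain membranes, and A2 used [3H]NECA with striatal membranes. The procedure follows an earlier report. Each value is the mean of three or more independent experiments.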

Adenosine A2 receptor = Adenosine A2 receptor (Rattus norvegicus, UniProt P29276+P30543); experiment: Binding affinity against Adenosine-2 receptor with [3H]-NECA in rat striatal membranes.; type: cell membranes; how it was run: as §1
[1] = target: Adenosine receptors; A1 & A2 (Rattus norvegicus) (UniProt P29276+P25099+P30543); experiment: Ratio of Ki at A2 and A1 receptors; type: protein assay

**Q.** `CCc1nnc2c(NC3CC3)nc3ccccc3n12` was tested. Which pKi (Adenosine receptor A1) did it give?
**A.** Its pKi is 6.59.

**Q.** And the Ki (Adenosine A2 receptor)?
**A.** The Ki was 4.5 µM.

**Q.** And the Ratio [1]?
**A.** The Ratio was 17.3.

**Q.** With `CC(C)Nc1nc2ccccc2n2cnnc12` as the compound, how does the pKi (Adenosine receptor A1) read?
**A.** Its pKi is 5.64.

**Q.** And the Ki (Adenosine A2 receptor)?
**A.** Its Ki is 7 µM.

**Q.** What about the Ratio [1] of the same compound?
**A.** The Ratio was 3.

**Q.** How did the pKi (Adenosine receptor A1) turn out when `CCc1nnc2c(NCC(C)O)nc3ccccc3n12` (stereo not given) was run?
**A.** Its pKi is 6.48.

**Q.** What about the Ki (Adenosine A2 receptor) of the same compound?
**A.** Its Ki is 22 µM.

**Q.** What about the Ratio [1] of the same compound?
**A.** Its Ratio is 67.

**Q.** `CCCc1nnc2c(NC3CCCC3)nc3ccccc3n12` was tested. Which pKi (Adenosine receptor A1) did it give?
**A.** The pKi was 7.41.

**Q.** And the Ki (Adenosine A2 receptor)?
**A.** The Ki was 1.83 µM.

**Q.** And the Ratio [1]?
**A.** The Ratio was 47.

**Q.** `CCc1nnc2c(NC3CCC3)nc3ccccc3n12` was tested. Which pKi (Adenosine receptor A1) did it give?
**A.** The pKi was 7.24.

**Q.** And the Ki (Adenosine A2 receptor)?
**A.** Its Ki is 1.71 µM.

**Q.** And the Ratio [1]?
**A.** The Ratio was 29.

**Q.** How did the pKi (Adenosine receptor A1) turn out when `CCc1nnc2c(NC3CC4CCC3C4)nc3ccccc3n12` (stereo not given) was run?
**A.** Its pKi is 7.36.

**Q.** What about the Ki (Adenosine A2 receptor) of the same compound?
**A.** The Ki was 6.1 µM.

**Q.** What about the Ratio [1] of the same compound?
**A.** Its Ratio is 139.

**Q.** With `FC(F)(F)c1nnc2c(NC3CCCC3)nc3ccccc3n12` as the compound, how does the pKi (Adenosine receptor A1) read?
**A.** Its pKi is 8.14.

**Q.** What about the Ki (Adenosine A2 receptor) of the same compound?
**A.** Its Ki is 1.01 µM.

**Q.** What about the Ratio [1] of the same compound?
**A.** The Ratio was 138.

**Q.** How did the pKi (Adenosine receptor A1) turn out when `Cc1nnc2c(NC3CCCC3)nc3ccccc3n12` was run?
**A.** Its pKi is 7.47.

**Q.** And the Ki (Adenosine A2 receptor)?
**A.** The Ki was 2.7 µM.

**Q.** What about the Ratio [1] of the same compound?
**A.** The Ratio was 79.

**Q.** What does the source list for `CCCCc1nnc2c(NC3CCCC3)nc3ccccc3n12`?
**A.** pKi (Adenosine receptor A1): 7.26; Ki (Adenosine A2 receptor): > 10 µM; Ratio [1]: > 182

**Q.** How did the pKi (Adenosine receptor A1) turn out when `CCN(CC)c1nc2ccccc2n2cnnc12` was run?
**A.** Its pKi is 5.05.

**Q.** And the Ki (Adenosine A2 receptor)?
**A.** Its Ki is 18.8 µM.

**Q.** What about the Ratio [1] of the same compound?
**A.** Its Ratio is 2.1.

**Q.** What does the source list for `c1ccc2c(c1)nc(NC1CCCC1)c1nncn12`?
**A.** pKi (Adenosine receptor A1): 6.74; Ki (Adenosine A2 receptor): 6.7 µM; Ratio [1]: 37

**Q.** With `CCc1nnc2c(Nc3ccccc3)nc3ccccc3n12` as the compound, how does the pKi (Adenosine receptor A1) read?
**A.** Its pKi is 6.20.

**Q.** And the Ki (Adenosine A2 receptor)?
**A.** The Ki was 11.8 µM.

**Q.** What about the Ratio [1] of the same compound?
**A.** The Ratio was 18.7.

**Q.** What does the source list for `CCc1nnc2c(NC(C)C)nc3ccccc3n12`?
**A.** pKi (Adenosine receptor A1): 6.62; Ki (Adenosine A2 receptor): 4.2 µM; Ratio [1]: 17.5

**Q.** With `CCc1nnc2c(NC3CCCC3)nc3ccccc3n12` as the compound, how does the pKi (Adenosine receptor A1) read?
**A.** The pKi was 7.55.

**Q.** And the Ki (Adenosine A2 receptor)?
**A.** The Ki was 3 µM.

**Q.** And the Ratio [1]?
**A.** The Ratio was 107.

**Q.** `CCc1nnc2c(NC3CCCCC3)nc3ccccc3n12` was tested. Which pKi (Adenosine receptor A1) did it give?
**A.** Its pKi is 7.10.

**Q.** And the Ki (Adenosine A2 receptor)?
**A.** Its Ki is 4 µM.

**Q.** What about the Ratio [1] of the same compound?
**A.** Its Ratio is 50.
